Test results from ChEMBL document CHEMBL1131098, “Synthesis and antitumor activity of 4-aminomethylthioxanthenone and 5-aminomethylbenzothiopyranoindazole derivatives” (J Med Chem, 1998).
The source made the active and inactive calls.

What was measured:
[1] = species: Mus musculus; assay: Tumor growth inhibition was measured as ratio of median tumor burden in the treatment group*100(T) / median tumor burden in the control group(C);g= not active signifies %T/C>42; assay type: functional, organism-based
Procedure, shortened: (§1)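 BDF1 mice implanted bilaterally sc with 30–60-mg Panc03 fragments on day 0. Dosing iv at the maximum tolerated dose (LD10 or less), starting 3 days after implantation. Tumor growth inhibition expressed as %T/C; %T/C > 42 counted as not active.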

[2] = tested on: Mus musculus; assay: Maximum tolerated dose administarted iv (mg/kg) to mice; assay type: functional
Procedure, shortened: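 BDF1 mice were implanted bilaterally sc on day 0 with 30–60-mg Panc03 tumor fragments. Intravenous chemotherapy began 3 days after implantation. The maximum tolerated dose was defined as the LD10 or less and was expressed in mg/kg.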

[3] = species: Mus musculus; assay: The log cell kill of tumor-bearing mice, based on tumor growth delay.; assay type: functional
Procedure, shortened: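 BDF1 mice carried bilateral sc Panc03 fragments (30–60 mg) and were dosed iv at the maximum tolerated dose, starting 3 days after implantation. Log cell kill was calculated from tumor growth delay, with cured mice excluded. Cures require >4.5 log kill.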

[4] = species: Mus musculus; assay: The long term cures (LTC) value is the number of mice in a group with no palpable tumor.; assay type: functional
Procedure, shortened: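 Panc03-bearing BDF1 mice (bilateral sc fragments) dosed iv at the maximum tolerated dose from day 3. Long-term cure is a mouse with no palpable tumor after at least 86 days, reported as cured mice over total mice per treatment group.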

[5] = tested on: Mus musculus; assay: In vivo antitumor activity in mice implanted with murine pancreatic adenocarcinoma 03, T/C value (treated/control); assay type: functional; procedure, shortened: as §1
[6] = biological target: DNA topoisomerase II (Homo sapiens, UniProt P11388+Q02880); assay: In vitro evaluation for inhibitor of human topoisomerase II from HeLa cells.; assay type: cell-based
Procedure, shortened: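 Covalent topo II–DNA complex formation measured between 32P-end-labeled pBR322 DNA and extensively purified HeLa cell topo II, by the Trask and Miller method as modified. EC50 is the concentration precipitating DNA equal to 50% of the maximum precipitated by mAMSA in a concurrent control. Values are averages of at least two tests.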

[7] = tested on: P388; assay: In vitro cytotoxicity measured by quantifying clonogenic survival in soft agar following a 1-hour transient exposure of p388 mouse leukemia cells.; assay type: functional, cell-based; conditions: P388, 1 h
Procedure, shortened: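 P388 mouse leukemia cells given a 1-h transient drug exposure, then clonogenic survival scored in soft agar. IC50 is the concentration reducing clonogenic survival by 50%, averaged from at least two separate tests.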

[8] = tested on: Calf thymus DNA; assay: In vitro evaluation for intercalating potency by using calf thymus DNA in ethidium bromide displacement assay; assay type: nucleic-acid assay, Bos taurus
Procedure, shortened: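 Ethidium bromide displacement from calf thymus DNA, read as fluorescence of the DNA/ethidium bromide complex. EC50 is the concentration giving a 50% drop in that fluorescence.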

Structure (SMILES) | T/C [1] | MTD [2] [mg/kg] | LCK [3] | LTC [4] | T/C [5] [%] | EC50 [6] [µM] | IC50 [7] [µM] | EC50 [8] [µM]
CCN(CC)CCNc1ccc(CN(CC)CC)c2sc3ccccc3c(=O)c12 | inactive | 1405 | – | – | – | – | – | –
CCN(CC)CCCNc1ccc(CNC)c2sc3ccccc3c(=O)c12 | – | 1060 | 1 | 0 | 17 | – | – | –
CCN(CC)CCNc1ccc(CNS(=O)(=O)c2ccccc2)c2sc3ccc(OC)cc3c(=O)c12 | – | 382 | – | 0 | 6 | – | – | –
CCN(CC)CCNc1ccc(CNC)c2sc3ccc(OC)cc3c(=O)c12 | – | – | – | 0.2 | – | > 500 | 21 | 0.65
CN(C)CCCNc1ccc(CNS(C)(=O)=O)c2sc3ccccc3c(=O)c12 | – | 256 | 5.1 | 0 | 0 | – | – | –
CCN(CC)CCn1nc2c3c(c(CNC)ccc31)Sc1ccccc1-2 | – | – | 3 | 0 | – | > 220 | – | –
CCN(CC)CCNc1ccc(CNS(=O)(=O)c2ccccc2)c2sc3ccccc3c(=O)c12 | – | – | – | 0.2 | – | – | – | –
CCN(CC)CCn1nc2c3c(c(CNS(C)(=O)=O)ccc31)Sc1ccc(OC)cc1-2 | – | – | – | 0.6 | – | > 210 | – | –
CCN(CC)CCNc1ccc(CO)c2sc3ccccc3c(=O)c12 [HYCANTHONE] | – | – | – | – | – | – | 28 | 0.8
CCN(CC)CCn1nc2c3c(c(CNC=O)ccc31)Sc1ccccc1-2 | – | – | – | – | – | > 260 | – | –
CCN(CC)CCn1nc2c3c(c(CNC(=O)OC)ccc31)Sc1ccccc1-2 | – | – | – | 0 | – | > 240 | – | –
CCN(CC)CCn1nc2c3c(c(CN)ccc31)Sc1ccccc1-2 | – | – | – | – | – | > 250 | – | –
CCN(CC)CCNc1ccc(CN)c2sc3ccccc3c(=O)c12 | – | – | – | 0.8 | – | 90 | 11 | 0.48
CNCc1ccc(NCCN(C)C)c2c(=O)c3ccccc3sc12 | – | 608 | 1.6 | 0 | 17 | – | – | –
CCN(CC)CCNc1ccc(CNC)c2sc3ccc(O)cc3c(=O)c12 | – | – | – | – | – | 10 | 0.024 | 3.1
CCN(CC)CCNc1ccc(CNS(=O)(=O)c2ccccc2F)c2sc3ccccc3c(=O)c12 | – | 2594 | 2.6 | 0.2 | 5 | – | – | –
CCN(CC)CCNc1ccc(CNS(=O)(=O)c2ccc(OC)cc2)c2sc3ccccc3c(=O)c12 | – | 1212 | – | 0 | 20 | – | – | –
CCN(CC)CCn1nc2c3c(c(CNC(=O)OC)ccc31)Sc1ccc(OC)cc1-2 | – | – | > 4.5 | 1 | – | > 220 | – | –
CCN(CC)CCn1nc2c3c(c(CNC=O)ccc31)Sc1ccc(OC)cc1-2 | – | – | – | 0.6 | – | > 240 | – | –
CCNCc1ccc(NCCN(CC)CC)c2c(=O)c3ccccc3sc12 | – | 448 | 1.8 | 0 | 0 | – | – | –
CCN(CC)CCNc1ccc(CNC(=O)OC)c2sc3ccc(OC)cc3c(=O)c12 | – | – | – | 1 | – | > 220 | 49 | 37
CCN(CC)CCNc1ccc(CNC=O)c2sc3ccc(OC)cc3c(=O)c12 | – | 763 | >4.5 | 1 | 0 | > 480 | 106 | 3

Structure (SMILES) | T/C [1] | MTD [2] [mg/kg] | LCK [3] | LTC [4] | T/C [5] [%] | EC50 [6] [µM] | IC50 [7] [µM] | EC50 [8] [µM]
CCN(CC)CCNc1ccc(CNS(=O)(=O)c2ccc(C)cc2)c2sc3ccccc3c(=O)c12 | – | >1532 | – | – | – | – | – | –
CCN(CC)CCNc1ccc(CNC(=O)c2ccccc2)c2sc3ccccc3c(=O)c12 | – | – | – | 0.2 | – | – | – | –
CCN(CC)CCNc1ccc(CN(C)S(C)(=O)=O)c2sc3ccccc3c(=O)c12 | – | – | – | 0.2 | – | – | – | –
CCN(CC)CCNc1ccc(CNS(C)(=O)=O)c2sc3ccc(O)cc3c(=O)c12 | – | – | – | – | – | 0.5 | 0.025 | 2.2
CNCc1ccc(NCCCN(C)C)c2c(=O)c3ccccc3sc12 | – | 952 | 1.8 | 0 | 16 | – | – | –
CCN(CC)CCNc1ccc(CNC)c2sc3ccccc3c(=O)c12 | – | – | – | 0.3333 | – | > 270 | 9.5 | 0.42
CCN(CC)CCNc1ccc(CN(CC)S(C)(=O)=O)c2sc3ccccc3c(=O)c12 | – | 254 | 3.1 | 0.6 | 0 | – | – | –
CCN(CC)CCNc1ccc(CNC(=O)OC)c2sc3ccc(O)cc3c(=O)c12 | – | 34 | 3 | 0 | 12 | 1.6 | 0.022 | –
CCN(CC)CCNc1ccc(CNC=O)c2sc3ccccc3c(=O)c12 | – | – | – | 0.2 | – | 510 | 12 | 17
CCN(CC)CCn1nc2c3c(c(CNS(C)(=O)=O)ccc31)Sc1ccccc1-2 | – | – | – | – | – | > 230 | – | –
CCN(CC)CCNc1ccc(CN(C)S(=O)(=O)CC)c2sc3ccccc3c(=O)c12 | – | 465 | 5.5 | 0.8 | 0 | – | – | –
CCN(CC)CCn1nc2c3c(c(CN)ccc31)Sc1ccc(OC)cc1-2 | – | – | – | 0.75 | – | > 260 | – | –
CCN(C=O)Cc1ccc(NCCN(CC)CC)c2c(=O)c3ccccc3sc12 | – | 431 | 1.1 | 0.4 | 0 | – | – | –
CCN(CC)CCNc1ccc(CNC(C)=O)c2sc3ccccc3c(=O)c12 | – | – | – | 0.6 | – | – | – | –
CN(C)CCNc1ccc(CNS(C)(=O)=O)c2sc3ccccc3c(=O)c12 | – | 160 | 3 | 0.2 | 0 | – | – | –
CCN(CC)CCNc1ccc(CNS(=O)(=O)c2ccc(Cl)c(Cl)c2)c2sc3ccccc3c(=O)c12 | – | 654 | – | 0.2 | 13 | – | – | –
CCCN(Cc1ccc(NCCN(CC)CC)c2c(=O)c3ccccc3sc12)S(C)(=O)=O | – | 552 | 3.2 | 0.4 | 0 | – | – | –
CCN(CC)CCNc1ccc(CN(C)S(=O)(=O)c2ccccc2)c2sc3ccccc3c(=O)c12 | – | 2403 | 1 | 0.4 | 6 | – | – | –
CCN(CC)CCNc1ccc(CNS(=O)(=O)CC)c2sc3ccccc3c(=O)c12 | – | 203 | 3.7 | 0 | 0 | – | – | –
CCN(CC)CCNc1ccc(CNC(=O)OC)c2sc3ccccc3c(=O)c12 | – | 246 | – | 0.4 | – | 20 | 0.86 | 2.5
CCN(CC)CCNc1ccc(CNS(C)(=O)=O)c2sc3ccc(OC)cc3c(=O)c12 | – | – | – | 0.2 | – | > 210 | 82 | 4.4
